What was measured:
[1] = Half life in human patient with relapsed solid tumor at 20 mg/m'2, iv administered on days 1, 2, 8, 9, 15 and 16 of 28-day cycle over 2 to 10 mins measured on day 16 of cycle 1 by LC-MS/MS analysis; format: ADME, organism-based; details: in vivo
Summary of the method: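 Patients with relapsed solid tumors (n=3) received carfilzomib IV at 20 mg/m2. Plasma was sampled on Days 1 and 16 of Cycle 1 before dosing, at end of administration, and at 5, 15, 30 min and 1, 2, 4 h after. Samples underwent solid phase extraction and LC-MS/MS with d10-carfilzomib internal standard over 0.100–200 ng/mL. Parameters were derived noncompartmentally (constant IV infusion model) from actual elapsed time from infusion start.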

CYP3A [2] = target: T1, CYP3A (Homo sapiens, UniProt P08684+P20815+P24462+Q9HB55); experiment: Inhibition of CYP3A in human liver microsomes assessed as substrate metabolite formation using testosterone as substrate measured after 5 mins by LC-MS/MS analysis; format: ADME; details: probe testosterone
Summary of the method: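 Pooled HLM from 16 donors were incubated at 37°C in duplicate with carfilzomib 0.01–10 µM and probe substrate at about its Km. Substrates were phenacetin, amodiaquine, diclofenac, S-mephenytoin, dextromethorphan, testosterone and midazolam. Protein was 0.1 mg/mL, or 0.05 mg/mL with midazolam. Reactions ran 5 min without preincubation, then were quenched with acetonitrile. Metabolites were measured by LC-MS/MS relative to 0.5% acetonitrile controls.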

Cytochrome P450 2C8 = target: T2, Cytochrome P450 2C8 (Homo sapiens, UniProt P10632); experiment: Drug metabolism in pooled human hepatocytes assessed as disapperance rate at 1 uM by LC-MS/MS analysis in presence of 30 uM CYP2C8 inhibitor montelukast; format: ADME, cell-based, Hepatocyte
T2 sequence (P10632 whole entry): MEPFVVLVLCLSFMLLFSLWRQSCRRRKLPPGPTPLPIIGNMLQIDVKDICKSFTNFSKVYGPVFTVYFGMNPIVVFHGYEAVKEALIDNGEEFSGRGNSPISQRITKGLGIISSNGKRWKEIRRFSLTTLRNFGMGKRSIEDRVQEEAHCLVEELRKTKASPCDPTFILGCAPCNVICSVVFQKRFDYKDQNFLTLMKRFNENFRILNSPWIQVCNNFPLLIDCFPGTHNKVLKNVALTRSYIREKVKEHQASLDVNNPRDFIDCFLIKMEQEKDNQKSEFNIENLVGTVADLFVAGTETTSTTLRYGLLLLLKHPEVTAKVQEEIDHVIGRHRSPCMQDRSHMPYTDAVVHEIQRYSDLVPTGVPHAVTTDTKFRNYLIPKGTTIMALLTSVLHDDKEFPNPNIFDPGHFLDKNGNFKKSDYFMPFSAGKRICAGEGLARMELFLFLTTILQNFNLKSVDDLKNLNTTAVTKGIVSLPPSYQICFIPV
Summary of the method: (§1)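 Pooled human hepatocytes in suspension (~0.5 x 10^6 viable cells/mL) were incubated with 1 µM carfilzomib at 37°C under 5% CO2, with or without isoform-selective CYP chemical inhibitors. Reactions were quenched with acetonitrile at 0, 15, 30, 60 and 120 min. Carfilzomib was quantified by non-validated LC-MS/MS after protein precipitation.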

CYP3A [3] = target: T1, CYP3A; experiment: Inhibition of CYP3A in human liver microsomes assessed as substrate metabolite formation using testosterone as substrate preincubated with microsomes for 30 mins prior to substrate addition measured after 5 mins by LC-MS/MS analysis; format: ADME; details: probe testosterone
Summary of the method: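 HLM (16-donor pool) were preincubated 30 min with carfilzomib 0.01–10 µM before addition of midazolam or testosterone at about Km. Metabolite formation was measured by LC-MS/MS after 5 min, in duplicate, relative to 0.5% acetonitrile controls.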

Cytochrome P450 1A2 = target: T3, Cytochrome P450 1A2 (Homo sapiens, UniProt P05177); experiment: Drug metabolism in pooled human hepatocytes assessed as disapperance rate at 1 uM by LC-MS/MS analysis in presence of 30 uM CYP1A2 inhibitor furafylline; format: ADME, cell-based, Hepatocyte; summary of the method: as §1
T3 sequence (P05177 whole entry): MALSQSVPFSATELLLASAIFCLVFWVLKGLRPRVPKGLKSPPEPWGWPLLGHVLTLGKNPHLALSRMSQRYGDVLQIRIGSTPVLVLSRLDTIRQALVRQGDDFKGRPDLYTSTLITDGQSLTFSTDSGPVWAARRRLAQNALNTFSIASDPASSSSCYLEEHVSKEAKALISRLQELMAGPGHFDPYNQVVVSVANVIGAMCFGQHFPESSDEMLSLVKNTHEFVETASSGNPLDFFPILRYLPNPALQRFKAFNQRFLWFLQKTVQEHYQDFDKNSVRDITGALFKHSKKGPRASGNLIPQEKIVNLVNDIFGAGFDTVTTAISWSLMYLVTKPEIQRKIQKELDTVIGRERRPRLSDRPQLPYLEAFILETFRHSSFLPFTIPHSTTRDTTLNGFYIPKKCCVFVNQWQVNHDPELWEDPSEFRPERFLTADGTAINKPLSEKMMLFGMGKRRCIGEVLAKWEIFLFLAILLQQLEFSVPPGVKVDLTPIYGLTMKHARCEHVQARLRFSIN

Cytochrome P450 3A [4] = target: T4, Cytochrome P450 3A (Homo sapiens, UniProt P08684+P20815+Q9HB55+P24462); experiment: Time-dependent inhibition of CYP3A in human liver microsomes preincubated for 30 mins with carfilzomib by LC-MS/MS analysis; format: ADME; details: microsomes
Summary of the method: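 Pooled HLM (16 donors) given carfilzomib 0.01–10 µM in duplicate at 37°C with a 30-min preincubation before probe substrate was added. Substrate was set near Km (testosterone Km 100 µM; midazolam Km 3.8 µM). Protein was 0.1 mg/mL, or 0.05 mg/mL with midazolam. Metabolite formation was read by LC-MS/MS after 5 min and expressed relative to 0.5% acetonitrile controls to give IC50.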

Cytochrome P450 3A [5] = target: T4, Cytochrome P450 3A; experiment: Time-dependent inhibition of CYP3A in human liver microsomes assessed as midazolam 1'-hydroxylation using midazolam as substrate measured after 25-fold diution by LC-MS/MS analysis in presence of NADPH; format: ADME
Summary of the method: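 Pooled HLM (16 donors, mixed gender) preincubated in duplicate with carfilzomib 0, 0.5, 1, 3, 5 and 8 µM plus NADPH-generating system (1 mM NADP, 5 mM glucose-6-phosphate, 1 unit/mL G6PDH) for 0–30 min. Microsomal protein in preincubation: 2.5 mg/mL (testosterone) or 1.25 mg/mL (midazolam). Aliquots then diluted 25-fold into 50 mM potassium phosphate, 3 mM MgCl2, 1 mM EDTA, pH 7.4. Residual activity measured over 5 min with testosterone 200 µM or midazolam 40 µM plus NADPH-generating mixture, 37°C. KI and kinact derived.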

Cytochrome P450 3A4 = Cytochrome P450 3A4 (Homo sapiens, UniProt P08684); experiment: Decrease in CYP3A4 activity in human hepatocytes assessed as 6-betahydroxytestosterone formation using testosterone as substrate at 2.5 uM incubated for 3 days prior to substrate challenge for 30 mins by LC-MS/MS analysis; format: ADME, cell-based, Hepatocyte; details: 0.5 h
Cytochrome P450 3A4, sequence (P08684 whole entry): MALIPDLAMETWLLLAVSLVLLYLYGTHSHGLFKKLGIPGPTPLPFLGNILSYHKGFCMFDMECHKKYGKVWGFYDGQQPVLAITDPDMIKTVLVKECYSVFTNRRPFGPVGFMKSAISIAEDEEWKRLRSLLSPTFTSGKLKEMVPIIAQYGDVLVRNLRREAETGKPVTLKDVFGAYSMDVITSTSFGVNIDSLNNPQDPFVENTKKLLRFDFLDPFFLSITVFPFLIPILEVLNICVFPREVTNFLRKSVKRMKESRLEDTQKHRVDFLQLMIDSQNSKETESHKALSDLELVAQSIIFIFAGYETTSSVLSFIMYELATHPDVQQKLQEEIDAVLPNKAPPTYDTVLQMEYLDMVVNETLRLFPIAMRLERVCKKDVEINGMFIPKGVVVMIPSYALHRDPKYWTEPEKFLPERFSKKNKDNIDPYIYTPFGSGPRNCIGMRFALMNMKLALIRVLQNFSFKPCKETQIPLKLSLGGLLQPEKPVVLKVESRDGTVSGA
Summary of the method: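 Hepatocytes from 3 donors were plated on collagen I and cultured 2 days, then treated 3 days with carfilzomib (0.1–2.5 µM), 0.08% DMSO, rifampicin 20 µM or β-naphthoflavone 20 µM, renewed daily. Cells were then incubated in serum-free medium in triplicate with testosterone 200 µM (CYP3A, 30 min, 6β-hydroxytestosterone) or phenacetin 100 µM (CYP1A2, 60 min, acetaminophenol). Products were measured by LC-MS/MS and expressed relative to DMSO.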

half-life [1]: 66 min
IC50 at 5 min (CYP3A [2]): > 10 µM
Drug metabolism (Cytochrome P450 2C8): 0.014 min⁻¹
IC50 at 5 min (CYP3A [3]): > 970 nM
Drug metabolism (Cytochrome P450 1A2): 0.016 min⁻¹
inhibition (INH) (Cytochrome P450 3A [4]): Dose-dependent effect
inhibition (INH) (Cytochrome P450 3A [5]): Active
inhibition (INH) (Cytochrome P450 3A4): 45%
Structure (SMILES): CC(C)C[C@H](NC(=O)[C@H](CCc1ccccc1)NC(=O)CN1CCOCC1)C(=O)N[C@@H](Cc1ccccc1)C(=O)N[C@@H](CC(C)C)C(=O)[C@@]1(C)CO1 [CARFILZOMIB]

Source: ChEMBL document CHEMBL3526139, “Clinical pharmacokinetics, metabolism, and drug-drug interaction of carfilzomib” (Drug Metab Dispos, 2013)
